Laboratory results reported in ChEMBL document CHEMBL1122955, “Synthesis and dihydropteridine reductase inhibitory effects of potential metabolites of the neurotoxin 1-methyl-4-phenyl-1,2,3,6-tetrahydropyridine” (J Med Chem, 1985).

Experiments:
[1] = molecular target: T1, Dihydropteridine reductase (Homo sapiens, UniProt P09417); experiment: Inhibitory activity against human liver Dihydropteridine reductase (DHPR); conditions: read-out: I50
T1 sequence (P09417 whole entry): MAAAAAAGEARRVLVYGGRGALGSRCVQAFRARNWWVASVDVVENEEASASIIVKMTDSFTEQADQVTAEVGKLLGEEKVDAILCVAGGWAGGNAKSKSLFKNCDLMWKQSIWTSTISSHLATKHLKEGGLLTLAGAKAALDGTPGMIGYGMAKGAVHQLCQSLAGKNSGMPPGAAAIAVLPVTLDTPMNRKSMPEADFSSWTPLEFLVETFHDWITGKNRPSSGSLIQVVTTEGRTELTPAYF
Method in brief: (§1)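 DHPR from human liver (6 mU, 60 ng protein) or rat striatal synaptosomes (6.5 mU, 75 μg twice-washed P₂ protein), preincubated 10 min at 25 °C with at least six inhibitor concentrations. Residual activity measured with 50 μM qDMPH₂ and 50 μM NADH by decrease in NADH absorbance at 340 nm; I₅₀ = concentration giving 50% inhibition.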

[2] = molecular target: T2, Dihydropteridine reductase (Rattus norvegicus, UniProt P11348); experiment: Inhibitory activity against rat striatal synaptosomes Dihydropteridine reductase (DHPR); type: subcellular, Brain; conditions: read-out: I50; method in brief: as §1
T2 sequence (P11348 whole entry): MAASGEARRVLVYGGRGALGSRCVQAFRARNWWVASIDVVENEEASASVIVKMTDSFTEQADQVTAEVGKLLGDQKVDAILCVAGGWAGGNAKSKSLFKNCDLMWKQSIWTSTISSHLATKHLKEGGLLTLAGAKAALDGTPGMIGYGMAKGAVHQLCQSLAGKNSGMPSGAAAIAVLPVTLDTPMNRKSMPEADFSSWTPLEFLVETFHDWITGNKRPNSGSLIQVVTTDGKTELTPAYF

[3] = molecular target: T1, Dihydropteridine reductase; experiment: Noncompetitive Iinhibitory activity against human liver DHPR enzyme
[4] = molecular target: T2, Dihydropteridine reductase; experiment: Noncompetitive Inhibitory activity against rat striatal synaptosomal DHPR enzyme
[5] = molecular target: T1, Dihydropteridine reductase; experiment: Inhibitory activity against human liver Dihydropteridine reductase enzyme using 10 uM qBH2 and 50 uM NADH assays; conditions: read-out: I50
Method in brief: (§2)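 Human liver or rat striatal synaptosomal DHPR, preincubated 10 min at 25 °C with inhibitor. Activity then assayed using natural substrate (6R)-dihydrobiopterin (qBH₂) at 10 μM with 50 μM NADH, followed as NADH absorbance decrease at 340 nm, to give 50% inhibitory concentrations.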

[6] = molecular target: T2, Dihydropteridine reductase; experiment: Inhibitory activity against rat striatal synaptosomes […] using 10 uM qBH2 and 50 uM NADH assays; type: subcellular, Brain; conditions: read-out: I50; method in brief: as §2
[7] = molecular target: T1, Dihydropteridine reductase; experiment: Inhibitory activity against human liver Dihydropteridine reductase using 10 uM qBH2 and 50 uM NADH assays; conditions: read-out: I50; method in brief: as §2

| Compound | IC50 [1] [µM] | IC50 [2] [µM] | further results |
| --- | --- | --- | --- |
| Clc1ccc(C2=CCNCC2)cc1 | 3400 | 4000 | – |
| C[n+]1ccc(-c2ccccc2)cc1 [listing 1 of 2 here] | 5600 | 3400 | – |
| Oc1ccc(C2=CCNCC2)cc1O | 3.6 | 1.9 | – |
| C=CC[n+]1ccc(-c2ccccc2)cc1 | 9400 | 7400 | – |
| COc1ccc(C2=CCN(C(C)=O)CC2)cc1OC | 1100 | 2300 | – |
| COc1cc(C2=CCNCC2)ccc1O | 7.2 | – | – |
| CC(=O)N1CCC(c2ccc(O)c(O)c2)CC1 | 5.2 | 3.1 | – |
| COc1cc(C2CCN(C(C)=O)CC2)ccc1O | 27 | 4.4 | – |
| Oc1ccc(C2=CCNCC2)cc1 | 5.9 | 3.4 | – |
| C[n+]1ccc(-c2ccccc2)cc1 [listing 2 of 2 here] | 10000 | 12000 | – |
| CN1CC=C(c2ccc(O)cc2)CC1 | 3 | 2.6 | Ki [3]: 2.8 µM |
| c1ccc(-c2ccncc2)cc1 | 2400 | 1900 | – |
| COc1cc(C2CCN(C)CC2)ccc1O | 19 | 20 | – |
| C[n+]1ccc(-c2ccc(O)c(O)c2)cc1 | 0.63 | 1.6 | Ki [4]: 1.9 µM |
| COc1ccc(-c2ccncc2)cc1OC | 5300 | 2000 | – |
| Oc1ccc(-c2ccncc2)cc1O | 0.38 | 0.28 | – |
| Oc1ccc(C2CCNCC2)cc1O | 44 | 38 | – |
| COc1cc(C2=CCN(C(C)=O)CC2)ccc1O | 5 | 91 | – |
| CN1CC=C(c2ccccc2)CC1 | 3000 | 4600 | IC50 [5]: 7200 µM; IC50 [6]: 8400 µM |
| CN1CCC(c2ccc(O)c(O)c2)CC1 | 42 | 60 | Ki [4]: 74 µM |
| COc1cc(C2=CCN(C)CC2)ccc1O | 9.3 | 5.8 | – |
| CN1CC=C(c2ccc(O)c(O)c2)CC1 | 3.4 | 2.5 | Ki [4]: 3.3 µM; IC50 [7]: 1.4 µM; IC50 [6]: 1.2 µM |
| CC(=O)N1CC=C(c2ccc(O)c(O)c2)CC1 | 0.28 | 0.25 | – |
| CN1CC=C(c2ccc(Cl)cc2)CC1 | 2700 | 6400 | – |
| C1=C(c2ccccc2)CCNC1 | 12000 | 6600 | – |
| CN1CCC(c2ccccc2)CC1 | 23000 | 12000 | – |
